These results are taken from ChEMBL document CHEMBL3286336, “Design, synthesis and biological evaluation of hybrid bioisoster derivatives of N-acylhydrazone and furoxan groups with potential and selective anti-Trypanosoma cruzi activity” (Eur J Med Chem, 2014).

Where only a bound is given, the exact number is not on record here.

Usually IC50 stands for the point on the concentration scale where inhibition reaches its midpoint. As a reminder, the efflux ratio is the permeability from basolateral to apical divided by that in the opposite direction, in the common usage.

The nature of data set [1]: Induction of NO release assessed as nitrite level. The data set is classed as physicochemical. Put shortly: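 Indirect measurement on a Sievers NOA 280 nitric oxide analyser; compounds dissolved in DMSO (1 mg in 200 µL) and analysed in oxygenated medium. Nitrite anion, the NO degradation byproduct, quantified; result given as IC50.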
In another data set the test system is Trypanosoma cruzi. In words: Trypanocidal activity against Trypanosoma cruzi Tulahuen C2C4 amastigotes infected in rat L6 cells after 4 days. In kind it is functional, organism-based. The note with it: Tulahuen C2C4, L6, 96 h.
The next data set concerns HepG2. In words: Cytotoxicity against human HepG2 cells after 24 hrs by XTT assay. In kind it is cell-based. As to conditions: HepG2, 24 h. The gist of the method:
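Cells kept in DMEM with 10% FCS, penicillin/streptomycin and bicarbonate at 37 °C, 5% CO2; plated at 5 × 10⁴ cells/well 24 h before treatment. Exposed 24 h to […] in DMSO (final 0.44% v/v). After two PBS washes, XTT reagent added for 1 h at 37 °C; OD 450 nm minus 690 nm, normalized to medium-only controls.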
A general note: Tetrazolium assays rely on reduction of a dye to a coloured formazan, in cell work by metabolically active cells.

Another data set has as its target Cruzipain (Trypanosoma cruzi, UniProt P25779). In words: Inhibition of Trypanosoma cruzi cruzain expressed in Escherichia coli M15/DH5alpha using Z-Phe-Arg-AMC as substrate by spectrofluorometry. The gist of the method:
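C-terminally truncated cruzain (0.64 nM) in 50 mM sodium phosphate, 100 mM NaCl, 5 mM EDTA, 5 mM DTT, pH 6.5, preincubated 5 min at room temperature with inhibitor before adding Z-Phe-Arg-AMC. AMC release followed by fluorescence (ex 355, em 460 nm). IC50 by nonlinear regression of activity relative to no-inhibitor control.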

A short description of data set [2]: Permeability across basolateral to apical side in human Caco2 cells. As to conditions: Caco-2, read-out: permeability. In kind it is ADME, cell-based. Put shortly:
(§1)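 Caco-2 grown 21 days on Transwell filters (seeded 5 × 10⁴ cells/cm²); monolayer integrity checked by TEER and fluorescein, metoprolol, amoxicillin markers. […] compound in HBSS pH 7.4 dosed A→B and B→A, basolateral pH 7.4, 37 °C, orbital shaking 25 rpm. Quantified by HPLC-UV 254 nm (C18, 35 °C, phosphate pH 3.5/acetonitrile 50:50). Papp = (VR·ΔQ/Δt)/(A·C0), using only receiver concentrations under 10% of donor.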

Data set [3] is described as follows: Permeability across apical to basolateral side in human Caco2 cells. In kind it is ADME, cell-based. As to conditions: Caco-2, read-out: permeability. The gist of the method:
as §1

Data set [4] in a line: Selectivity index, ratio of IC50 for human HepG2 cells to IC50 for Trypanosoma cruzi Tulahuen C2C4. The data set is classed as toxicity, cell-based. As to conditions: read-out: Ratio IC50. Put shortly: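 SI computed as XTT cytotoxicity IC50 divided by amastigote IC50.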
Data set [5] is described as follows: Efflux ratio of permeability from basolateral to apical side over apical to basolateral side in human Caco2 cells. The data set is classed as ADME, cell-based. The note with it: Caco-2. Background: Caco-2 cells form a polarised layer with tight junctions and transporters.

Chain of Cruzipain (P25779 whole entry, the tested form may be a part): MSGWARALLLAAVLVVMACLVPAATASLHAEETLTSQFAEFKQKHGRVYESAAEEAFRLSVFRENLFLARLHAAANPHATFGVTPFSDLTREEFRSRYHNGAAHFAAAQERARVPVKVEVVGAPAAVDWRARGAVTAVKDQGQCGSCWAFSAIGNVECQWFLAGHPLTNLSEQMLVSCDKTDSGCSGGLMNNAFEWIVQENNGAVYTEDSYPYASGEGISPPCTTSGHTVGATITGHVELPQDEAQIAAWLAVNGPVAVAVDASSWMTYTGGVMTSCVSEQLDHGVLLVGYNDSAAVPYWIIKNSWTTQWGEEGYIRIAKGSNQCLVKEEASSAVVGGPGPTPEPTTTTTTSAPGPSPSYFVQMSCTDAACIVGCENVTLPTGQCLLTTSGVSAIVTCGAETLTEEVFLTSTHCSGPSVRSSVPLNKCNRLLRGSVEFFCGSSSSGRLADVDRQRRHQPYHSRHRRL

With `Cc1c(/C=N/NC(=O)Cc2ccccc2)no[n+]1[O-]`, the IC50 in data set [1] is 898 µM; with Trypanosoma cruzi, > 100 µM.
The like results for `Cc1c(/C=N/NC(=O)c2ccc(Br)cc2)no[n+]1[O-]` were, in that order, 102 µM and 27.4 µM.
As for `Cc1c(/C=N/NC(=O)c2ccc([N+](=O)[O-])cc2)no[n+]1[O-]`, the IC50 in data set [1] was found to be 242 µM; in the data set on HepG2, 80.9 µM; at Cruzipain, 11.2 µM; in the data set on Trypanosoma cruzi it was 2.88 µM. Also, the Papp B→A in data set [2] stood at 37.6 ×10⁻⁶ cm/s. Besides, in data set [3], the Papp A→B stood at 43.2 ×10⁻⁶ cm/s. Also, the selectivity ratio in data set [4] amounted to 28.1. In addition, in data set [5], the efflux ratio was 0.87.
On to `O=C(N/N=C/c1c(-c2ccccc2)no[n+]1[O-])c1ccc(Br)cc1`, for which the IC50 in data set [1] is 601 µM; with Trypanosoma cruzi, > 100 µM.
The like results for `Cc1c(/C=N/NC(=O)c2ccccc2Nc2ccccc2)no[n+]1[O-]` were, in that order, 124 µM and 5.69 µM.
Turning to `Cc1c(/C=N/NC(=O)c2ccc(Cl)cc2)no[n+]1[O-]`, the IC50 in data set [1] amounted to 56 µM; in the data set on Trypanosoma cruzi it was 14.3 µM.
In the case of `O=C(Cc1ccccc1)N/N=C/c1c(-c2ccccc2)no[n+]1[O-]`, the results for the IC50 (in data set [1]; in the data set with Trypanosoma cruzi) were 33.4 µM and 9.1 µM, respectively.
For the molecule `O=C(N/N=C/c1c(-c2ccccc2)no[n+]1[O-])c1ccco1`, the IC50 in data set [1] worked out at 867 µM; in the data set with Trypanosoma cruzi, 8.12 µM.
On the same counts, the results for `Cc1c(/C=N/NC(=O)c2cccc([N+](=O)[O-])c2)no[n+]1[O-]` are 52 µM and 9.94 µM.
On the same counts, the results for `O=C(N/N=C/c1c(-c2ccccc2)no[n+]1[O-])c1ccccc1` are 132 µM and > 100 µM.
Consider `O=C(Cn1ccnc1[N+](=O)[O-])NCc1ccccc1` [BENZNIDAZOLE], for which the IC50 with HepG2 was 28.1 µM; in the data set on Trypanosoma cruzi it was 1.5 µM. In data set [4], the selectivity ratio worked out at 18.7.
`O=C(N/N=C/c1c(-c2ccccc2)no[n+]1[O-])c1ccc([N+](=O)[O-])cc1`: the concentration for half-maximal inhibition (IC50) in data set [1] was 110 µM; with HepG2 it was 45.5 µM; on Cruzipain, 15.1 µM; in the data set on Trypanosoma cruzi it was 2.9 µM. Besides, the Papp B→A in data set [2] turned out to be 0.52 ×10⁻⁶ cm/s. In data set [3], the Papp A→B was 0.82 ×10⁻⁶ cm/s. The selectivity ratio in data set [4] was 15.7. The efflux ratio in data set [5] came out at 0.63.
Consider `Cc1c(/C=N/NC(=O)c2ccccc2)no[n+]1[O-]`, for which the IC50 in data set [1] was 210 µM; with Trypanosoma cruzi it was > 100 µM.
The like results for `O=C(N/N=C/c1c(-c2ccccc2)no[n+]1[O-])c1ccc(Cl)cc1` were, in that order, 4230 µM and > 100 µM.
On the same counts, the results for `O=C(N/N=C/c1c(-c2ccccc2)no[n+]1[O-])c1cccc([N+](=O)[O-])c1` are 912 µM and 15.3 µM.
The like results for `Cc1c(/C=N/NC(=O)c2ccco2)no[n+]1[O-]` were, in that order, 1220 µM and 6.7 µM.
